≈ marks a conversion by molar mass, not a printed value. Calls of active or inactive are those of the source. No cut-off for these calls is given here.
Experiments:
[1] = biological target: T1, L-cysteine:1D-myo-inositol 2-amino-2-deoxy-alpha-D-glucopyranoside ligase (Mycobacterium tuberculosis, UniProt P9WJM9); assay: Inhibition of Mycobacterium tuberculosis recombinant MshC assessed as production of Cys-GlcN-Ins from cysteine by HPLC based fluorescence assay
T1 sequence (P9WJM9 whole entry): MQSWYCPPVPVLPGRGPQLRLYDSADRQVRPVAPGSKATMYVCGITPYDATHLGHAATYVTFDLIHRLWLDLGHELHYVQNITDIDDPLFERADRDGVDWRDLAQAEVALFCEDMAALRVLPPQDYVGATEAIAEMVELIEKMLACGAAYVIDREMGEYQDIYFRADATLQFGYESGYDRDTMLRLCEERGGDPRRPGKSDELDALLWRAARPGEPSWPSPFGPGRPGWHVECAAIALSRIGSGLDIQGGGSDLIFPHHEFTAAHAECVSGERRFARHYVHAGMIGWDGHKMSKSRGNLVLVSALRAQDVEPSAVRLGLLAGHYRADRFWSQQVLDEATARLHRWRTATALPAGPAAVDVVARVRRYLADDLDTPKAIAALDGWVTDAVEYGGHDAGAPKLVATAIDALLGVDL

[2] = Antimycobacterial activity against mid-log phase of Mycobacterium tuberculosis Erdman ATCC 35801 after 7 days by 96 well plate assay; type: functional, Mycobacterium tuberculosis str. Erdman; settings: ATCC 35801, 168 h
Vero = assay: Cytotoxicity against african green monkey Vero cells assessed as cell viability after 48 hrs by neutral red assay; type: cell-based; settings: chlorocebus sabaeus
[3] = system: Mycobacterium tuberculosis; assay: Antimycobacterial activity against mid-log phase of Mycobacterium tuberculosis CDC1551 isolated from patient after 7 days by 96 well plate assay; type: functional; settings: CDC1551, 168 h
[4] = Antimycobacterial activity against mid-log phase of Mycobacterium tuberculosis Erdman ATCC 35801 assessed as reduction of viability at 50 to 75 uM after 7 days by 96 well plate assay relative to control; type: functional, Mycobacterium tuberculosis str. Erdman
[5] = system: Mycobacterium tuberculosis str. Erdman; assay: Antimycobacterial activity against mid-log phase of Mycobacterium tuberculosis Erdman ATCC 35801 assessed as growth inhibition by measuring change on optical density at 600 nm at 30 to 50 uM after 7 days; type: functional
Procedure, shortened: (§1)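 Mid-log Erdman in 7H9 + ADS adjusted to OD600 0.08; 8 mL aliquots with 10–75 µM compound (from DMSO stock) in vented flasks, 7 d at 37 °C; duplicates with DMSO-matched control; growth read as 7-day change in OD600.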

[6] = Antimycobacterial activity against mid-log phase of Mycobacterium tuberculosis Erdman ATCC 35801 assessed as reduction of viability at 20 uM after 7 days by 96 well plate assay; type: functional, Mycobacterium tuberculosis str. Erdman
[7] = Antimycobacterial activity against non-replicating Mycobacterium tuberculosis Erdman ATCC 35801 nutrient starvation model assessed as reduction viability at 90 uM after 15 days by 96 well plate assay; type: functional, Mycobacterium tuberculosis str. Erdman
Procedure, shortened: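 Non-replicating Erdman from nutrient starvation in PBS + 0.05% Tween 80 for 6 weeks; compound dilutions then added and incubation continued 15 d; viable counts by plating serial dilutions on 7H9 agar with OADC; duplicate samples.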

[8] = system: Mycobacterium tuberculosis str. Erdman; assay: Antimycobacterial activity against mid-log phase of Mycobacterium tuberculosis Erdman ATCC 35801 assessed as growth inhibition by measuring change on optical density at 600 nm after 7 days; type: functional; procedure, shortened: as §1
[9] = biological target: T2, L-cysteine:1D-myo-inositol 2-amino-2-deoxy-alpha-D-glucopyranoside ligase (Mycobacterium tuberculosis) (UniProt P9WJM9); assay: Inhibition of MshC in Mycobacterium tuberculosis Erdman ATCC 35801 assessed as reduction of Cys-GlcN-Ins accumulation at 10 to 80 uM after 7 days by HPLC based fluorescence assay; settings: Mycobacterium tuberculosis str. Erdman
T2 sequence (whole entry): T1 sequence (P9WJM9 whole entry)

[10] = system: Mycobacterium tuberculosis str. Erdman; assay: Antimycobacterial activity against mid-log phase of Mycobacterium tuberculosis Erdman ATCC 35801 assessed as growth inhibition after 7 days by 96 well plate assay; type: functional

SMILES | IC50 [1] | other results
CCN1C(=O)c2ccccc2[S+]([O-])c2ccc(C(=O)NCCCN3CCCCCC3)cc21 (racemic) | ≥ 3000 µM | –
CN(CCCNC(=O)c1ccc2c(c1)N(Cc1ccccc1)C(=O)c1ccccc1[S+]2[O-])C1CCCCC1 (racemic) | 300 µM | –
CCCN(CCC)CCCNC(=O)c1ccc2c(c1)N(Cc1cccc(Cl)c1)C(=O)c1ccccc1[S+]2[O-] (racemic) | 100 µM | –
CCN(CC)CCCNC(=O)c1ccc2c(c1)N(Cc1ccc(C)cc1C)C(=O)c1ccccc1[S+]2[O-] (racemic) | > 3000 µM | –
CC1CCCN(CCCNC(=O)c2ccc3c(c2)N(Cc2cccc(Cl)c2)C(=O)c2ccccc2[S+]3[O-])C1 (racemic) | – | MIC95 [2]: 55 µM (≈ 30.3 µg/mL); cytotoxic concentration (Vero): 100 µM
O=C(NCCCN1CCOCC1)c1ccc2c(c1)N(Cc1cccc(Cl)c1)C(=O)c1ccccc1S2(=O)=O | 3000 µM | –
O=C(NCCCN1CCOCC1)c1ccc2c(c1)N(Cc1cccc(Cl)c1)C(=O)c1ccccc1S2 | 800 µM | –
CN(CCCNC(=O)c1ccc2c(c1)N(Cc1ccccc1)C(=O)c1ccccc1S2(=O)=O)C1CCCCC1 | 500 µM | –
O=C(NCC1CCCN1)c1ccc2c(c1)N(Cc1cccc(Cl)c1)C(=O)c1ccccc1S2(=O)=O (configuration not stated) | 2500 µM | –
CCC1CCCCN1CCCNC(=O)c1ccc2c(c1)N(Cc1cccc(Cl)c1)C(=O)c1ccccc1[S+]2[O-] (racemic) | 80 µM | MIC95 [2]: 55 µM (≈ 31 µg/mL); cytotoxic concentration (Vero): 100 µM; MIC95 [3]: 32 µM (≈ 18.1 µg/mL)
CC1CC(C)CN(CCCNC(=O)c2ccc3c(c2)N(Cc2ccccc2F)C(=O)c2ccccc2[S+]3[O-])C1 (racemic) | > 3000 µM | –
O=C(NCCCN1CCOCC1)c1ccc2c(c1)N(Cc1cccc(Cl)c1)C(=O)c1ccccc1[S+]2[O-] (racemic) | 500 µM | –
CO[C@H]1/C=C/O[C@@]2(C)Oc3c(C)c(O)c4c(O)c(c(/C=N/N5CCN(C)CC5)c(O)c4c3C2=O)NC(=O)/C(C)=C\C=C\[C@H](C)[C@H](O)[C@@H](C)[C@@H](O)[C@@H](C)[C@H](OC(C)=O)[C@@H]1C [RIFAMPIN] | – | MIC95 [2]: 0.24 µM (≈ 0.198 µg/mL)
Cc1ccc(CN2C(=O)c3ccccc3S(=O)(=O)c3ccc(C(=O)NCCCN4CCCC4)cc32)c(C)c1 | 1400 µM | –
CC1CC(C)CN(CCCNC(=O)c2ccc3c(c2)N(Cc2cccc(Cl)c2)C(=O)c2ccccc2[S+]3[O-])C1 (racemic) | 500 µM | –
CN(CCCNC(=O)c1ccc2c(c1)N(Cc1cccc(Cl)c1)C(=O)c1ccccc1[S+]2[O-])C1CCCCC1 (racemic) | 85 µM | MIC95 [2]: 28 µM (≈ 15.8 µg/mL); Activity [4]: 97%; cytotoxic concentration (Vero): 50 µM; growth inhibition (GI) [5]: 50%; Activity [6]: 50%; Activity [7]: 99%; growth inhibition (GI) [8]: Dose-dependent effect; inhibition [9]: Active; growth inhibition (GI) [10]: Dose-dependent effect
Cc1ccc(CN2C(=O)c3ccccc3S(=O)(=O)c3ccc(C(=O)NCCCN4CCOCC4)cc32)c(C)c1 | > 3000 µM | –
Cc1ccc(CN2C(=O)c3ccccc3[S+]([O-])c3ccc(C(=O)NCCCN(C)C4CCCCC4)cc32)c(C)c1 (racemic) | 2000 µM | –
CN(CCCNC(=O)c1ccc2c(c1)N(Cc1ccc(F)cc1)C(=O)c1ccccc1[S+]2[O-])C1CCCCC1 (racemic) | > 3000 µM | –
O=C(NCCCSC1CCCCC1)c1ccc2c(c1)N(Cc1cccc(Cl)c1)C(=O)c1ccccc1[S+]2[O-] (racemic) | ≥ 1000 µM | –
CN(CCCNC(=O)c1ccc2c(c1)N(Cc1ccc(Cl)cc1)C(=O)c1ccccc1S2(=O)=O)C1CCCCC1 | 330 µM | –
CC1CCCN(CCCNC(=O)c2ccc3c(c2)N(Cc2ccccc2F)C(=O)c2ccccc2S3(=O)=O)C1 (configuration not stated) | 800 µM | –
CCCCN(C)CCCNC(=O)c1ccc2c(c1)N(Cc1cccc(Cl)c1)C(=O)c1ccccc1[S+]2[O-] (racemic) | 110 µM | –
O=C(NCCN1CCCCCC1)c1ccc2c(c1)N(Cc1cccc(Cl)c1)C(=O)c1ccccc1[S+]2[O-] (racemic) | 100 µM | MIC95 [2]: 28 µM (≈ 15 µg/mL); cytotoxic concentration (Vero): 100 µM
O=C(NCCCN1CCCC1)c1ccc2c(c1)N(Cc1cccc(Cl)c1)C(=O)c1ccccc1[S+]2[O-] (racemic) | 100 µM | MIC95 [2]: 55 µM (≈ 28.7 µg/mL); cytotoxic concentration (Vero): 50 µM
CN(CCCNC(=O)c1ccc2c(c1)N(Cc1cccc(Cl)c1)C(=O)c1ccccc1S2)C1CCCCC1 | 280 µM | –
CN(C)CCCNC(=O)c1ccc2c(c1)N(Cc1ccc(Cl)cc1)C(=O)c1ccccc1[S+]2[O-] (racemic) | 340 µM | –
O=C(NCCCN1CCCC1)c1ccc2c(c1)N(Cc1cccc(Cl)c1)C(=O)c1ccccc1S2 | 130 µM | MIC95 [2]: 55 µM (≈ 27.8 µg/mL); cytotoxic concentration (Vero): 50 µM
